For seven molecules, EC50 and Activity results are on record in ChEMBL document CHEMBL1142313, “Parallel synthesis of a series of potentially brain penetrant aminoalkyl benzoimidazoles” (Bioorg Med Chem, 2008).

The EC50 is the concentration that produces a half-maximal response.

Activity calls are given as the source filed them. The rule behind the calls is not given here.

Neuronal acetylcholine receptor subunit alpha-7 (Rattus norvegicus), sequence (Q05941 whole entry): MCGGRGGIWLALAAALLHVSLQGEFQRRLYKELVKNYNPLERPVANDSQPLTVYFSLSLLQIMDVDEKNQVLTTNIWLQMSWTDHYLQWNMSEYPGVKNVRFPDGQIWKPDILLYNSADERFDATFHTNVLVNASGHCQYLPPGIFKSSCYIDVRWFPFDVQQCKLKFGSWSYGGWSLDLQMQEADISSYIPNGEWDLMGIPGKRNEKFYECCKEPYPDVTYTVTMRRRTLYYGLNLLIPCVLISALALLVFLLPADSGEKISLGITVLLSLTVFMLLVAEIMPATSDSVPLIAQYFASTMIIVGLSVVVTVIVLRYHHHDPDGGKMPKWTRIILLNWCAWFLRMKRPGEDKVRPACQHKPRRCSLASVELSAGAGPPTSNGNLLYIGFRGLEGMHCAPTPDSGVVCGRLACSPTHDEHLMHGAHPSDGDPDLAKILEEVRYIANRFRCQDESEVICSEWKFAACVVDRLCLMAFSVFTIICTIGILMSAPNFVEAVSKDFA

The target of one experiment is Neuronal acetylcholine receptor subunit alpha-7 (Rattus norvegicus, UniProt Q05941). Put plainly: Agonist activity at rat alpha-7 nAChR expressed in GH4C1-F7 cells assessed as effect on calcium influx by FLIPR. It is filed as functional, cell-based.
Neuronal acetylcholine receptor subunit alpha-7, sequence (Q05941 whole entry): as above
Turning to `Cc1ccc2nc(Cc3ccc(Br)cc3)n(CCCN(C)C)c2c1`, the EC50 came out at 1700 nM.

Turning to `CN(C)CCCn1c(COc2ccccc2)nc2ccccc21`, the EC50 turned out to be 2600 nM.

On to `CN1CCCC1CCn1c(Cc2ccc(Br)cc2)nc2ccccc21` (stereo unspecified), for which the concentration for a half-maximal effect (EC50) is 2700 nM.

For the molecule `O=C(Nc1ccccc1F)OC1CN2CCC1CC2` (stereo unspecified), the EC50 worked out at 600 nM.

Take `CN(C)CCCn1c(Cc2ccc(Br)cc2)nc2ccccc21`: the EC50 turned out to be 2600 nM.

For the molecule `CN1[C@@H]2CC[C@H]1C[C@H](NC(=O)Nc1ccc(Br)cc1)C2`, the EC50 came to 200 nM.

`CN1CCN(CCCn2c(COc3cccc(Cl)c3)nc3ccccc32)CC1`: the EC50 worked out at 10000 nM.

Another experiment concerns the target Neuronal acetylcholine receptor subunit alpha-7 (Rattus norvegicus) (UniProt Q05941). Put plainly: Reversal of agonist activity at rat alpha-7 nAChR expressed in GH4C1-F7 cells assessed as effect on calcium influx at 10 uM in presence of methyllycaconitine by FLIPR. It is filed as functional, cell-based. The procedure, abridged:
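GH4C1-F7 rat alpha7-nAChR cells loaded with Fluo-4/probenecid at 37 °C for 30 min, then washed in HBSS-20 mM Hepes with 2.5 mM probenecid, with or without MLA 1 µM. Compound added and Ca2+ fluorescence read by FLIPR, every second for 1 min then every 30 s for 10 min. Peak height taken as max-min. A signal lost in the presence of MLA marks alpha7 selectivity.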
Regarding `Cc1ccc2nc(Cc3ccc(Br)cc3)n(CCCN(C)C)c2c1`, the outcome was Active.

Consider `CN(C)CCCn1c(COc2ccccc2)nc2ccccc21`, for which the result was Active.

As to `CN1CCCC1CCn1c(Cc2ccc(Br)cc2)nc2ccccc21` (stereo unspecified), the result was Active.

In the case of `CN(C)CCCn1c(Cc2ccc(Br)cc2)nc2ccccc21`, the outcome was Active.

The target is the same in the next experiment. As to the kind of experiment: Agonist activity at rat alpha-7 nAChR expressed in GH4C1-F7 cells assessed as effect on calcium influx at 5 uM by FLIPR relative to nicotine. It counts as functional, cell-based. The procedure, abridged: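 GH4C1-F7 cells stably expressing rat alpha7 nAChR were seeded at 100,000/well on poly-D-lysine plates and loaded with Fluo-4 (with pluronic acid and probenecid) for 30 min at 37 °C.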
For `Cc1ccc2nc(Cc3ccc(Br)cc3)n(CCCN(C)C)c2c1`, the Activity is more than 20%.

Turning to `CN(C)CCCn1c(COc2ccccc2)nc2ccccc21`, the Activity is more than 20%.

For the molecule `CN1CCCC1CCn1c(Cc2ccc(Br)cc2)nc2ccccc21` (stereo unspecified), the Activity is more than 20%.

As to `CN(C)CCCn1c(Cc2ccc(Br)cc2)nc2ccccc21`, the Activity is more than 20%.

Consider `CN1CCN(CCCn2c(COc3cccc(Cl)c3)nc3ccccc32)CC1`, for which the Activity is more than 20%.
